Test results from ChEMBL document CHEMBL1125255, “Romazarit: a potential disease-modifying antirheumatic drug” (J Med Chem, 1991).
Several values for one entry are separate records, joined by “and”; a condition that tells them apart may be missing. Equal values may be shown once. Activity calls are given as the source filed them. The calls are words filed in the database; no cut-off is given here.

Experiments:
[1] = Partition coefficient (logP); format: physicochemical; details: octanol/water
Outline: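 Compound dissolved in disodium hydrogen phosphate/citric acid buffer pH 7.4 and partitioned against equal volume octan-1-ol. Buffer-phase UV absorbance read before and after partitioning near λmax. P′ from the octanol:buffer absorbance ratio.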

Rattus norvegicus [2] = test: Hepatic effect assessed by increase in catalase levels after 14 days of dosing at 100 mg/kg orally.; format: functional
Outline: (§1)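 Type II collagen arthritis rats, eight per group, given oral sodium salts daily for 14 days. At termination liver homogenized in ice-cold 0.25 M sucrose and spun 2000 rpm 10 min. Catalase followed by decline in A240 from H2O2 breakdown, expressed as first-order rate constant K. Result given as % change versus normals.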

Rattus norvegicus [3] = test: Compound was evaluated in developing adjuvant arthritis model rats for its effect on paw edema.; format: functional; parameters: concentration or dose not given beside the values
Outline: (§2)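 Female Allen and Hanbury hooded rats, five per group. Right hind paw injected sc on day 0 with heat-killed M. tuberculosis in paraffin oil (5 mg/mL). Compounds given orally as sodium salts in water. Paw volumes of both hind paws measured days 1–4, 1 h after dosing. Percent inhibition taken from area under the curve of the between-paw volume difference.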

Rattus norvegicus [4] = test: Radiographic change was judged in the area of the talus joint, using an arbitrary scoring system upon termination of the test (14 days dosing of 100 mg/kg) in a model of type II collagen arthritis in the rat.; format: functional; details: 336 h
Outline: (§3)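 Type II collagen arthritis rats, eight per group, oral sodium salts daily from grouping (day 1). Hind limbs X-rayed post mortem. Tibia/talus and tarsus damage scored 0–3 per foot by two observers and averaged; left and right summed (max 6). Compared with arthritic controls by Mann–Whitney U test.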

Rattus norvegicus [5] = test: Hepatic effect assessed by increase in liver weight after 14 days of dosing at 100 mg/kg orally.; format: functional
Outline: (§4)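 Type II collagen arthritis rats, eight per group, daily oral dosing as sodium salts in water for 14 days. Liver weight recorded at termination and expressed as percentage change versus normal animals.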

Rattus norvegicus [6] = test: Radiographic change was judged in the area of the tarsus region, using an arbitrary scoring system upon termination of the test (14 days dosing of 100 mg/kg) in a model of type II collagen arthritis in the rat.; format: functional; details: 336 h; outline: as §3
Rattus norvegicus [7] = species: Rattus norvegicus; test: Percent decrease in serum haptoglobin evaluated in a developing adjuvant arthritis model rats.
Rattus norvegicus [8] = species: Rattus norvegicus; test: Percent decrease in serum haptoglobin evaluated in a developing adjuvant arthritis model rats; No significant effect
Rattus norvegicus [9] = test: Compound was evaluated in developing adjuvant arthritis model rats for its effect on paw edema; No significant effect; format: functional, organism-based; outline: as §2
Rattus norvegicus [10] = test: Radiographic change was judged in the area of the talus joint, using an arbitrary scoring system upon termination of the test (0.5 mg/kg 1-5 days dosing,0.25 mg/kg 6-15 days dosing)in a model of type II collagen arthritis in the rat.; format: functional; outline: as §3
Rattus norvegicus [11] = test: Radiographic change was judged in the area of the tarsus region, using an arbitrary scoring system upon termination of the test (14 days dosing of 50 mg/kg) in a model of type II collagen arthritis in the rat.; format: functional; details: 336 h; outline: as §3
Rattus norvegicus [12] = test: Hepatic effect assessed by increase in catalase levels after 14 days of dosing at 50 mg/kg orally.; format: functional; outline: as §1
Rattus norvegicus [13] = test: Radiographic change was judged in the area of the talus joint, using an arbitrary scoring system upon termination of the test (14 days dosing of 50 mg/kg) in a model of type II collagen arthritis in the rat.; format: functional; details: 336 h; outline: as §3
Rattus norvegicus [14] = test: Hepatic effect assessed by increase in liver weight after 14 days of dosing at 50 mg/kg orally.; format: functional; outline: as §4
[15] = Inhibition of prostaglandin synthetase in sheep seminal vesicle; parameters: species or system Ovis aries
Outline: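 Sheep seminal vesicle enzyme (2.5 mg/mL) preincubated 5 min at 30 °C with or without compound (sodium salt, aqueous) plus glutathione 1 mM and adrenaline 625 μM. Integrated prostaglandin/thromboxane peak area compared with the no-drug control.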

Rattus norvegicus [16] = test: Radiographic change was judged in the area of the tarsus region, using an arbitrary scoring system upon termination of the test (14 days dosing of 1 mg/kg) in a model of type II collagen arthritis in the rat.; format: functional; details: 336 h; outline: as §3
Mononuclear cell line = test: Inhibition of human PGE-2 production.; format: functional, cell-based
Outline: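 Human blood mononuclear cells from healthy volunteers stimulated with 2.5 μg/mL phytohaemagglutinin and incubated 24 h with compound (sodium salt). PGE2 measured by RIA.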

Rattus norvegicus [17] = test: Radiographic change was judged in the area of the talus joint, using an arbitrary scoring system upon termination of the test (14 days dosing of 1 mg/kg) in a model of type II collagen arthritis in the rat.; format: functional; details: 336 h; outline: as §3

Row | SMILES | logP [1] | Change (Rattus norvegicus [2]) [%] | Inhibition (Rattus norvegicus [3]) [%] | inhibition in vivo at 100 mg/kg (Rattus norvegicus [4]) [%] | Change (Rattus norvegicus [5]) [%] | inhibition in vivo at 100 mg/kg (Rattus norvegicus [6]) [%] | Decrease (Rattus norvegicus [7]) [%] | Decrease (Rattus norvegicus [8]) | inhibition (Rattus norvegicus [9]) | other results
1 | C[C@@H]1C[C@H]2[C@@H]3CCC4=CC(=O)C=C[C@]4(C)[C@@]3(F)[C@@H](O)C[C@]2(C)[C@@]1(O)C(=O)CO [DEXAMETHASONE] | – | – | – | – | – | – | – | – | – | Inhibition (Rattus norvegicus [10]): 95% and 98%
2 | CC(C)(OCc1nc(-c2ccc(Cl)cc2)co1)C(=O)O | 0.15 | 68 | 69 | 63 | 19 | 39 | 9 | – | – | –
3 | CC(C)(OCc1csc(-c2ccc(Cl)cc2)n1)C(=O)O | 0.66 | – | 81 | – | – | – | 16 | – | – | –
4 | CC(C)(OCc1cc(-c2ccc(Cl)cc2)[nH]n1)C(=O)O | 0.36 | – | – | – | – | – | – | inactive | inactive | –
5 | CC(C)(OCc1cc(-c2ccc(Cl)cc2)on1)C(=O)O | 0.46 | 140 | 64 | 24 | 41 | 42 | 34 | – | – | –
6 | CC(C)(OCc1scnc1-c1ccc(Cl)cc1)C(=O)O | 0.23 | – | – | – | – | – | – | inactive | inactive | –
7 | CC(C)(OCc1cc(-c2ccc(Cl)cc2)no1)C(=O)O | 0.36 | 73 | 72 | 60 | 47 | 47 | 37 | – | – | –
8 | COc1ccc2c(c1)c(CC(=O)O)c(C)n2C(=O)c1ccc(Cl)cc1 [INDOMETHACIN] | – | – | 84 | – | – | – | – | inactive | – | IC50 [15]: 1200 nM; inhibition in vivo at 1 mg/kg (Rattus norvegicus [16]): 45%; IC50 (Mononuclear cell line): 300 nM; inhibition in vivo at 1 mg/kg (Rattus norvegicus [17]): 48%
9 | CC(C)(OCc1cccc(-c2ccc(Cl)cc2)n1)C(=O)O | 0.69 | – | – | – | – | – | – | inactive | inactive | –
10 | CC(C)(OCc1ncsc1-c1ccc(Cl)cc1)C(=O)O | 0.23 | – | – | – | – | – | – | inactive | inactive | –
11 | CC(C)(OCc1ncc(-c2ccc(Cl)cc2)o1)C(=O)O | 0.15 | -10 | 40 | 36 | 3 | 24 | 17 | – | – | –

Second part, led by results:

Row | logP [1] | SMILES | Change (Rattus norvegicus [2]) [%] | Inhibition (Rattus norvegicus [3]) [%] | inhibition in vivo at 100 mg/kg (Rattus norvegicus [4]) [%] | Change (Rattus norvegicus [5]) [%] | inhibition in vivo at 100 mg/kg (Rattus norvegicus [6]) [%] | Decrease (Rattus norvegicus [7]) [%] | Decrease (Rattus norvegicus [8]) | inhibition (Rattus norvegicus [9]) | other results
12 | 0.23 | CC(C)(OCc1coc(-c2ccc(Cl)cc2)n1)C(=O)O | 52 | 84 | 59 | 19 | 44 | 40 | – | – | –
13 | -0.54 | CC(C)(OCc1coc2ccc(Cl)cc12)C(=O)O | – | – | – | – | – | – | inactive | inactive | –
14 | -0.57 | CC(C)(OCc1cc2cc(Cl)ccc2o1)C(=O)O | – | 39 | – | – | – | – | inactive | – | –
15 | 0 | CC(C)(OCc1ccn(-c2ccc(Cl)cc2)n1)C(=O)O | – | 46 | – | – | – | 30 | – | – | inhibition in vivo at 50 mg/kg (Rattus norvegicus [11]): 32%; Change (Rattus norvegicus [12]): 90%; inhibition in vivo at 50 mg/kg (Rattus norvegicus [13]): 48%; Change (Rattus norvegicus [14]): 13%
16 | -0.15 | CC(C)(OCc1ccc(-c2ccc(Cl)cc2)nn1)C(=O)O | – | – | – | – | – | – | inactive | inactive | –
17 | 0.11 | CC(C)(OCc1cnc(-c2ccc(Cl)cc2)o1)C(=O)O | 11 | 33 | 42 | 16 | 41 | – | inactive | – | –
18 | 0.08 | Cn1cc(-c2ccc(Cl)cc2)nc1COC(C)(C)C(=O)O | – | – | – | – | – | – | inactive | inactive | –
19 | 0.04 | CC(C)(OCc1cnn(-c2ccc(Cl)cc2)c1)C(=O)O | – | 76 | – | – | – | 37 | – | – | inhibition in vivo at 50 mg/kg (Rattus norvegicus [11]): 18%; Change (Rattus norvegicus [12]): 180%; inhibition in vivo at 50 mg/kg (Rattus norvegicus [13]): 15%; Change (Rattus norvegicus [14]): 70%
20 | 0.52 | Cc1oc(-c2ccc(Cl)cc2)nc1COC(C)(C)C(=O)O | 60 | 67 | 65 | 2 | 54 | – | inactive | – | –
